# Data as given in ChEMBL document CHEMBL4689842, “EUbOPEN Chemogenomics Library wave 1” (2021).
# Test system: Fibroblast
# Assay: Multiplex assay against human fibroblast
# Format: toxicity, cell-based
# In short: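 Hoechst33342, BioTracker Green Microtubule Cytoskeleton Dye, MitoTracker Red and Annexin V Alexa Fluor 680 were added to live cells at seeding, and imaging on a CQ1 microscope at 37°C and 5% CO2 followed compound addition. Gating by CellPathfinder machine learning separated cells into Hoechst high-intensity objects or normal cells, then normal cells into healthy, pyknosed or fragmented nuclei, then pyknosed cells into mitotic or apoptotic. Per cents of healthy-nucleus cells are reported for the tubulin, mitochondrial-mass and membrane-permeability phenotypes.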
# [1] = 12 h, 1 µM, compound concentration 1 uM, replicate 1
# [2] = 12 h, 1 µM, compound concentration 1 uM, replicate 2
# [3] = 12 h, 10 µM, compound concentration 10 uM, replicate 1
# [4] = 12 h, 10 µM, compound concentration 10 uM, replicate 2
# [5] = 24 h, 1 µM, compound concentration 1 uM, replicate 1
# [6] = 24 h, 1 µM, compound concentration 1 uM, replicate 2
# [7] = 24 h, 10 µM, compound concentration 10 uM, replicate 1
# [8] = 24 h, 10 µM, compound concentration 10 uM, replicate 2
# [9] = 48 h, 1 µM, compound concentration 1 uM, replicate 1
# [10] = 48 h, 1 µM, compound concentration 1 uM, replicate 2
# [11] = 48 h, 10 µM, compound concentration 10 uM, replicate 1
# [12] = 48 h, 10 µM, compound concentration 10 uM, replicate 2
smiles,measurement,setting,value
Cc1ccc2c(c1)c1c(n2CCc2ccc(C)nc2)CCN(C)C1 [LATREPIRDINE],Population Apoptotic (%),[1],60%
same,Population Fragmented Nuclei (%),[1],26%
same,Population Healthy Nuclei (%),[1],55%
same,Population Hoechst High Intensity Objects (%),[1],15%
same,Population Membrane Permeable-Phenotype (%),[1],18%
same,Population Mitochondria Different-Phenotype (%),[1],18%
same,Population Mitotic Cells (%),[1],40%
same,Population Normal (%),[1],84%
same,Population Pyknosed Nuclei (%),[1],18%
same,Population Tubulin-Different-Phenotype (%),[1],59%
same,Total Cell Count,[1],127
same,Population Apoptotic (%),[2],100%
same,Population Fragmented Nuclei (%),[2],27%
same,Population Healthy Nuclei (%),[2],67%
same,Population Hoechst High Intensity Objects (%),[2],16%
same,Population Membrane Permeable-Phenotype (%),[2],5%
same,Population Mitochondria Different-Phenotype (%),[2],27%
same,Population Mitotic Cells (%),[2],0%
same,Population Normal (%),[2],83%
same,Population Pyknosed Nuclei (%),[2],4%
same,Population Tubulin-Different-Phenotype (%),[2],27%
same,Total Cell Count,[2],61
same,Population Apoptotic (%),[3],55%
same,Population Fragmented Nuclei (%),[3],29%
same,Population Healthy Nuclei (%),[3],47%
same,Population Hoechst High Intensity Objects (%),[3],15%
same,Population Membrane Permeable-Phenotype (%),[3],3%
same,Population Mitochondria Different-Phenotype (%),[3],30%
same,Population Mitotic Cells (%),[3],44%
same,Population Normal (%),[3],84%
same,Population Pyknosed Nuclei (%),[3],23%
same,Population Tubulin-Different-Phenotype (%),[3],88%
same,Total Cell Count,[3],148
same,Population Apoptotic (%),[4],88%
same,Population Fragmented Nuclei (%),[4],7%
same,Population Healthy Nuclei (%),[4],65%
same,Population Hoechst High Intensity Objects (%),[4],8%
same,Population Membrane Permeable-Phenotype (%),[4],42%
same,Population Mitochondria Different-Phenotype (%),[4],100%
same,Population Mitotic Cells (%),[4],11%
same,Population Normal (%),[4],91%
same,Population Pyknosed Nuclei (%),[4],26%
same,Population Tubulin-Different-Phenotype (%),[4],100%
same,Total Cell Count,[4],103
same,Population Apoptotic (%),[5],60%
same,Population Fragmented Nuclei (%),[5],27%
same,Population Healthy Nuclei (%),[5],59%
same,Population Hoechst High Intensity Objects (%),[5],16%
same,Population Membrane Permeable-Phenotype (%),[5],22%
same,Population Mitochondria Different-Phenotype (%),[5],14%
same,Population Mitotic Cells (%),[5],40%
same,Population Normal (%),[5],83%
same,Population Pyknosed Nuclei (%),[5],12%
same,Population Tubulin-Different-Phenotype (%),[5],61%
same,Total Cell Count,[5],140
same,Population Apoptotic (%),[6],55%
same,Population Fragmented Nuclei (%),[6],23%
same,Population Healthy Nuclei (%),[6],67%
same,Population Hoechst High Intensity Objects (%),[6],13%
same,Population Membrane Permeable-Phenotype (%),[6],10%
same,Population Mitochondria Different-Phenotype (%),[6],27%
same,Population Mitotic Cells (%),[6],44%
same,Population Normal (%),[6],86%
same,Population Pyknosed Nuclei (%),[6],8%
same,Population Tubulin-Different-Phenotype (%),[6],14%
same,Total Cell Count,[6],74
same,Population Apoptotic (%),[7],55%
same,Population Fragmented Nuclei (%),[7],33%
same,Population Healthy Nuclei (%),[7],51%
same,Population Hoechst High Intensity Objects (%),[7],28%
same,Population Membrane Permeable-Phenotype (%),[7],10%
same,Population Mitochondria Different-Phenotype (%),[7],37%
same,Population Mitotic Cells (%),[7],45%
same,Population Normal (%),[7],71%
same,Population Pyknosed Nuclei (%),[7],14%
same,Population Tubulin-Different-Phenotype (%),[7],82%
same,Total Cell Count,[7],189
same,Population Apoptotic (%),[8],76%
same,Population Fragmented Nuclei (%),[8],4%
same,Population Healthy Nuclei (%),[8],56%
same,Population Hoechst High Intensity Objects (%),[8],4%
same,Population Membrane Permeable-Phenotype (%),[8],56%
same,Population Mitochondria Different-Phenotype (%),[8],100%
same,Population Mitotic Cells (%),[8],24%
same,Population Normal (%),[8],95%
same,Population Pyknosed Nuclei (%),[8],38%
same,Population Tubulin-Different-Phenotype (%),[8],100%
same,Total Cell Count,[8],119
same,Population Apoptotic (%),[9],88%
same,Population Fragmented Nuclei (%),[9],36%
same,Population Healthy Nuclei (%),[9],55%
same,Population Hoechst High Intensity Objects (%),[9],23%
same,Population Membrane Permeable-Phenotype (%),[9],13%
same,Population Mitotic Cells (%),[9],11%
same,Population Normal (%),[9],76%
same,Population Pyknosed Nuclei (%),[9],8%
same,Population Tubulin-Different-Phenotype (%),[9],42%
same,Total Cell Count,[9],140
same,Population Apoptotic (%),[10],100%
same,Population Fragmented Nuclei (%),[10],53%
same,Population Healthy Nuclei (%),[10],43%
same,Population Hoechst High Intensity Objects (%),[10],44%
same,Population Membrane Permeable-Phenotype (%),[10],22%
same,Population Mitochondria Different-Phenotype (%),[10],6%
same,Population Mitotic Cells (%),[10],0%
same,Population Normal (%),[10],55%
same,Population Pyknosed Nuclei (%),[10],3%
same,Population Tubulin-Different-Phenotype (%),[10],56%
same,Total Cell Count,[10],206
same,Population Fragmented Nuclei (%),[11],40%
same,Population Healthy Nuclei (%),[11],56%
same,Population Hoechst High Intensity Objects (%),[11],31%
same,Population Membrane Permeable-Phenotype (%),[11],7%
same,Population Mitochondria Different-Phenotype (%),[11],21%
same,Population Normal (%),[11],68%
same,Population Pyknosed Nuclei (%),[11],3%
same,Population Tubulin-Different-Phenotype (%),[11],80%
same,Total Cell Count,[11],208
same,Population Apoptotic (%),[12],100%
same,Population Fragmented Nuclei (%),[12],34%
same,Population Healthy Nuclei (%),[12],64%
same,Population Hoechst High Intensity Objects (%),[12],25%
same,Population Membrane Permeable-Phenotype (%),[12],14%
same,Population Mitochondria Different-Phenotype (%),[12],9%
same,Population Mitotic Cells (%),[12],0%
same,Population Normal (%),[12],74%
same,Population Pyknosed Nuclei (%),[12],2%
same,Population Tubulin-Different-Phenotype (%),[12],79%
same,Total Cell Count,[12],134
